Source: PMC3262993 (Chemmedchem, 2009)
Read-outs that look alike come from different tables or passages of the source.

Legend:
[1] = target: recombinant human CB2 (hCB2) (Homo sapiens, UniProt P34972); assay: γ-[35S]GTP functional assay, hCB2; type: biochemical; conditions: for γ-[35S]GTP hCB2 Emax: percentage relative to the efficacy of compound 7
[2] = target: K+ channel hERG (Homo sapiens, UniProt Q12809)
[3] = test system: neuropathic pain in spinal nerve ligation and paclitaxel-induced neuropathy models; conditions: cited from earlier work
[4] = test system: TC7
[5] = test system: strain TA98
[6] = test system: plasma protein; conditions: 1.0E-05 M
[7] = target: hCB2 (Homo sapiens, UniProt P34972); assay: Radioligand competitive binding assay
[8] = PBS, pH 7.4, at 2.0 × 10^-4 M
[9] = target: hCB1 (Homo sapiens, UniProt P21554); assay: Radioligand competitive binding assay, hCB1
[10] = target: recombinant human CB1 (hCB1) (Homo sapiens, UniProt P21554); assay: γ-[35S]GTP functional assay, hCB1; type: biochemical
[11] = test system: tactile allodynia in a paclitaxel-induced neuropathic pain model; assay: Tactile allodynia in paclitaxel-induced neuropathic pain model; type: in vivo, rat; conditions: paclitaxel-treated rats; for Effect on mechanical (tactile) allodynia: intraperitoneal administration
How it was run: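 Adult male Sprague Dawley rats (120–150 g) were housed three per cage on a 12 h light/dark cycle. Paclitaxel was given at 1.0 mg kg−1 i.p. daily for 4 days (cumulative 4 mg kg−1), with vehicle 10 % Cremophor EL in saline at 1 mL kg−1. Hind-paw mechanical withdrawal was tested daily from day 0 after ≥30 min acclimation on wire mesh. Test compound was given i.p.; n = 5–6 per group.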

[12] = read-out: Ki hCB2, CHO-K1 membranes, 1 nM [3H]7, mean ± SEM

recombinant human CB1 (hCB1), sequence (P21554 whole entry): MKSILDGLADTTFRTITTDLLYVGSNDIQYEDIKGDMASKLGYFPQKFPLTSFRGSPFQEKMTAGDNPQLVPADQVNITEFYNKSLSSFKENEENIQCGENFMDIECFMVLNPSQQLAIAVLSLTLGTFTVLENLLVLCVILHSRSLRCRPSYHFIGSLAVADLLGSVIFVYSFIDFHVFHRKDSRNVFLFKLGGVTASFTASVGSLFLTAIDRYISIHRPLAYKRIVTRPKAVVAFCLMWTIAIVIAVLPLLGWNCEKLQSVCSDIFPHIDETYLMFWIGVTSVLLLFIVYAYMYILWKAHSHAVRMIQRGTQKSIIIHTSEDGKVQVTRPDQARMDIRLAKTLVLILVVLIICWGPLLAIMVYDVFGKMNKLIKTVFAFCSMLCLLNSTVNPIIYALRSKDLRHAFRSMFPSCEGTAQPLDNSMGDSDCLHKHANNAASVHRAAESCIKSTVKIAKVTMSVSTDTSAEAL
hCB1, sequence (P21554 whole entry): as above
hCB2, sequence (P34972 whole entry): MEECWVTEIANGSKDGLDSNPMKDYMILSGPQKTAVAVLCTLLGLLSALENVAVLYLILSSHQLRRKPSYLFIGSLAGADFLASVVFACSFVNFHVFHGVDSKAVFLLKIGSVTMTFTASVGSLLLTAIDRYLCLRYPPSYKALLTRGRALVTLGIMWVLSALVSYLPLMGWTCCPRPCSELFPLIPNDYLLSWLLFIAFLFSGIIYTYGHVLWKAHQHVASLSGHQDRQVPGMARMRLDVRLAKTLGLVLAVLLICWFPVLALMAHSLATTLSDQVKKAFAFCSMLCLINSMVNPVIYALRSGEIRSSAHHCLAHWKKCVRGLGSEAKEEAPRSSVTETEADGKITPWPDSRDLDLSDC
recombinant human CB2 (hCB2), sequence (P34972 whole entry): as above
K+ channel hERG, sequence (Q12809 whole entry): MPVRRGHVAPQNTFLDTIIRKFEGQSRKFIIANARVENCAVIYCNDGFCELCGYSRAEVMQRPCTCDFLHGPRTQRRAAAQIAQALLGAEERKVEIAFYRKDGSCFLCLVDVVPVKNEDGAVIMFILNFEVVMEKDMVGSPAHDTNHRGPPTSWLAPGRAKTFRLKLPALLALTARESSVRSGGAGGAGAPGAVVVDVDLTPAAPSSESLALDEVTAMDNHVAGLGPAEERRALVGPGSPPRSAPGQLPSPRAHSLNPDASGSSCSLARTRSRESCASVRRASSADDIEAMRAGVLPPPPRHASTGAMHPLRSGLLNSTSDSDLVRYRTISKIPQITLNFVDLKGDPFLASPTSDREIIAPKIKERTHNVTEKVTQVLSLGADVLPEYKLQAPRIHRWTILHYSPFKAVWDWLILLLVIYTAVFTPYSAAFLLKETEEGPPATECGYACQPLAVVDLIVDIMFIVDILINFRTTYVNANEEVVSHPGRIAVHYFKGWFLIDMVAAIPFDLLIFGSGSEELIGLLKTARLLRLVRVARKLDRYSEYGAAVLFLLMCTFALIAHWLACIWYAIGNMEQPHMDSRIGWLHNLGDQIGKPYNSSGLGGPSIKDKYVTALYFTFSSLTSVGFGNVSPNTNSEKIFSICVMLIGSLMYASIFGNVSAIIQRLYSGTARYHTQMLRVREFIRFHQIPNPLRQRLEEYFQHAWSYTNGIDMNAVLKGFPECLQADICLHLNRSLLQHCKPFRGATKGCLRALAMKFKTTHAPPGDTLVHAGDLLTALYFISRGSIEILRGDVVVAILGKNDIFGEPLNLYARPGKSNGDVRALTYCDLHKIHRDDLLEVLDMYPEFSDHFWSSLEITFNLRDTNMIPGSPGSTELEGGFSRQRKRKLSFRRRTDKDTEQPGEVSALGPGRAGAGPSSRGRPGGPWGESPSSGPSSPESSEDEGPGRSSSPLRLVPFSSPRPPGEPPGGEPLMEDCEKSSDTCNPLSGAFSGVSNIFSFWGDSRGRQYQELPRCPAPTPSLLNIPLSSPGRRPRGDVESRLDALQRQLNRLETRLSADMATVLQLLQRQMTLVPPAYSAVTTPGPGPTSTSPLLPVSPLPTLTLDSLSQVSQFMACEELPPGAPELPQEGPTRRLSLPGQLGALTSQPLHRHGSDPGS

## C[C@@]1(Cc2ccccc2)COc2cc(C(=O)N3CCCCC3)ccc21 [Compound 33, (S)-3-Benzyl-3-methyl-2,3-dihydrobenzofuran-6-carboxylic acid piperidine amide]
[1]
  γ-[35S]GTP hCB2 Emax: 86%

## CC1(Cc2ccccc2)COc2cc(C(=O)N3CCCCC3)ccc21 (stereo not shown) [Compound 18, 3-Benzyl-3-methyl-2,3-dihydrobenzofuran-6-carboxylic acid piperidine amide]
[2]
  Cardiac toxicity: did not show any cardiac toxicity
[2]; at 1 μM
  K+ channel hERG automated patch-clamp (cardiac toxicity): inactive at 1 μm
[3]; rats
  Effect on locomotor behavior: without affecting locomotor behavior
[3]; spinal nerve ligation and paclitaxel-induced neuropathy models in rats
  Effect on neuropathic pain: reversed neuropathic pain
[4]
  Intestinal permeability, assessment: compatible with oral administration with no efflux
[4]; TC7, pH 6.5/7.4
  A–B permeability (% recovery): 63.5 ± 6.5%
  B–A permeability (% recovery): 85.5 ± 0.5%
[4]; TC7, pH 6.5/7.4, 1.0E-05 M
  A–B permeability: 52.2 ± 1.7 10^−6 cm s^−1
  B–A permeability: 16.2 ± 0.2 10^−6 cm s^−1
[1]
  γ-[35S]GTP hCB2 Emax: 88.3%
[5]; up to 10 μM
  Genetic toxicity (Ames test): No genetic toxicity
[5]; with S9
  Ames test (strain TA98 +S9): <0
[5]; without S9
  Ames test (strain TA98): <0
[6]
  Protein bound (human): 82.8 ± 11.1%
  Protein recovery (human): 95.6 ± 13.6%
[7]; [12]
  Ki: 422 ± 123 nM
[8]
  Aqueous solubility: 31.8 ± 1.8 μm μM
[9]; read-out: Ki hCB1, mean ± SEM
  Ki: > 10000 nM

## CC1(Cc2ccc(Cl)cc2)COc2cc(C(=O)N3CCCCC3)ccc21 (stereo not shown) [Compound 30, [3-(4-Chlorobenzyl)-3-methyl-2,3-dihydrobenzofuran-6-yl]piperidin-1-ylmethanone]
[10]
  EC50: 1363 ± 1.4 nM
[10]; read-out: γ-[35S]GTP hCB1 Emax
  Emax: 86.9%
[1]
  EC50: 56.2 ± 1.2 nM
[7]
  Ki: 123 ± 16.5 nM

## CC1(Cc2ccccc2)COc2cc(C(=O)NCC3CCOCC3)ccc21 (stereo not shown) [Compound 24, 3-Benzyl-3-methyl-2,3-dihydrobenzofuran-6-carboxylic acid (tetrahydropyran-4-ylmethyl)amide]
[10]
  EC50: > 10000 nM
[1]
  EC50: 659 ± 1.4 nM

## CC1(Cc2ccccc2)COc2cc(C(=O)N3CCOCC3)ccc21 (stereo not shown) [Compound 22, (3-Benzyl-3-methyl-2,3-dihydrobenzofuran-6-yl)morpholinomethanone]
[10]
  EC50: > 10000 nM
[1]
  EC50: 5583 ± 4.4 nM

## CC1(Cc2cccc3ccccc23)COc2cc(C(=O)N3CCCCC3)ccc21 (stereo not shown) [Compound 28, (3-Methyl-3-naphthalen-1-ylmethyl-2,3-dihydrobenzofuran-6-yl)-piperidin-1-ylmethanone]
[10]
  EC50: > 10000 nM
[1]
  EC50: > 10000 nM

## CCC/C=C/CC1(C)COc2cc(C(=O)NC3CCCCC3)ccc21 (stereo not shown) [Compound 20, 3-((E)-Hex-2-enyl)-3-methyl-2,3-dihydrobenzofuran-6-carboxylic acid cyclohexylamide]
[10]
  EC50: > 10000 nM
[1]
  EC50: 839 ± 5.5 nM
[7]
  Ki: > 1000 nM
[9]
  Ki: > 1000 nM

## CN(C(=O)c1ccc2c(c1)OCC2(C)Cc1ccccc1)C(C)(C)C (stereo not shown) [Compound 23, 3-Benzyl-N-tert-butyl-N,3-dimethyl-2,3-dihydrobenzofuran-6-carboxamide]
[10]
  EC50: 2580 ± 1.5 nM
[1]
  EC50: 95.3 ± 1.8 nM

## CC1(Cc2ccncc2)COc2cc(C(=O)N3CCCCC3)ccc21 (stereo not shown) [Compound 32, [3-Methyl-3-(4-pyridylmethyl)-2,3-dihydrobenzofuran-6-yl]-(1-piperidyl)methanone]
[10]
  EC50: > 10000 nM
[1]
  EC50: 2800 nM

## CN1CCCCC1Cn1cc(C(=O)c2cc([N+](=O)[O-])ccc2I)c2ccccc21 (stereo not shown) [Compound 1, AM1241, reference compound]
[11]; i.p., 1, 3 and 5 mg kg^-1
  Effects on tactile allodynia versus vehicle: not significantly different from the effects induced by the vehicle
[11]
  Effect on mechanical (tactile) allodynia: did not affect the paw withdrawal threshold

## COc1ccc(CC2(C)COc3cc(C(=O)N4CCCCC4)ccc32)cc1 (stereo not shown) [Compound 31, [3-[(4-Methoxyphenyl)methyl]-3-methyl-2,3-dihydrobenzofuran-6-yl]-(1-piperidyl)methanone]
[10]
  EC50: > 10000 nM
[1]
  EC50: 235 nM

## CC1(Cc2ccccc2)COc2cc(C(=O)NC3CCCCC3)ccc21 (stereo not shown) [Compound 17, 3-Benzyl-3-methyl-2,3-dihydrobenzofuran-6-carboxylic acid cyclohexylamide]
[10]
  EC50: > 10000 nM

## CCC/C=C/CC1(C)COc2cc(C(=O)N3CCCCC3)ccc21 (stereo not shown) [Compound 19]
[11]; i.p., 15 mg kg^-1
  %MPE for reversing mechanical allodynia versus vehicle: significantly different (P <0.05) from that of the vehicle
[11]
  Effect on mechanical (tactile) allodynia: suppressed mechanical allodynia
[10]; percentage relative to the efficacy of compound 7
  γ-[35S]GTP hCB1 Emax: 60%
[1]
  γ-[35S]GTP hCB2 Emax: 97.1%
[7]; [12]
  Ki: 83.6 ± 23.8 nM

## CC1(Cc2ccc3ccccc3c2)COc2cc(C(=O)N3CCCCC3)ccc21 (stereo not shown) [Compound 29, (3-Methyl-3-naphthalen-2-ylmethyl-2,3-dihydrobenzofuran-6-yl)-piperidin-1-ylmethanone]
[10]
  EC50: > 10000 nM
[1]
  EC50: 875 ± 1.4 nM
[7]
  Ki: 490 ± 45 nM
[9]
  Ki: 430 ± 39 nM

## CC1(Cc2ccccc2)COc2ccc(C(=O)NC3CCCCC3)cc21 (stereo not shown) [Compound 14, 3-Benzyl-3-methyl-2,3-dihydrobenzofuran-5-carboxylic acid cyclohexylamide]
[10]
  EC50: > 10000 nM

## C[C@]1(Cc2ccccc2)COc2cc(C(=O)N3CCCCC3)ccc21 [Compound 34, (R)-3-benzyl-3-methyl-2,3-dihydrobenzofuran-6-carboxylic acid piperidine amide]
[1]
  γ-[35S]GTP hCB2 Emax: 43.3%

## CC1(Cc2cccc3ccccc23)COc2cc(C(=O)NC3CCCCC3)ccc21 (stereo not shown) [Compound 27, 3-Methyl-3-naphthalen-1-ylmethyl-2,3-dihydrobenzofuran-6-carboxylic acid cyclohexylamide]
[10]
  EC50: > 10000 nM
[1]
  EC50: > 10000 nM
